Measured values reported in ChEMBL document CHEMBL1134566, “Human thioredoxin reductase is efficiently inhibited by (2,2':6',2' '-terpyridine)platinum(II) complexes. Possible implications for a novel antitumor strategy” (J Med Chem, 2001).

Assays:
[1] = biological target: T1, Thioredoxin reductase (Homo sapiens, UniProt Q16881+Q9NNW7+Q86VQ6); test: Inhibitory concentration for Km'; format: protein assay
Summary of the method: (§1)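 Reversible competitive component. About 2 nM placental hTrxR with DTNB 50 μM–1 mM and a single inhibitor concentration (10 nM–1 μM) in phosphate/EDTA buffer, pH 7.4. Started with 200 μM NADPH at 25 °C, TNB formation read at 412 nm. Km' compared with Km without inhibitor; Ki = Km[I]/(Km' − Km).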

[2] = biological target: Glutathione reductase, mitochondrial (Homo sapiens) (UniProt P00390); test: Percent inhibition of the glutathione reductase after 2 min incubation at 10 uM inhibitory concentration
Glutathione reductase, mitochondrial (Homo sapiens), sequence (P00390 whole entry): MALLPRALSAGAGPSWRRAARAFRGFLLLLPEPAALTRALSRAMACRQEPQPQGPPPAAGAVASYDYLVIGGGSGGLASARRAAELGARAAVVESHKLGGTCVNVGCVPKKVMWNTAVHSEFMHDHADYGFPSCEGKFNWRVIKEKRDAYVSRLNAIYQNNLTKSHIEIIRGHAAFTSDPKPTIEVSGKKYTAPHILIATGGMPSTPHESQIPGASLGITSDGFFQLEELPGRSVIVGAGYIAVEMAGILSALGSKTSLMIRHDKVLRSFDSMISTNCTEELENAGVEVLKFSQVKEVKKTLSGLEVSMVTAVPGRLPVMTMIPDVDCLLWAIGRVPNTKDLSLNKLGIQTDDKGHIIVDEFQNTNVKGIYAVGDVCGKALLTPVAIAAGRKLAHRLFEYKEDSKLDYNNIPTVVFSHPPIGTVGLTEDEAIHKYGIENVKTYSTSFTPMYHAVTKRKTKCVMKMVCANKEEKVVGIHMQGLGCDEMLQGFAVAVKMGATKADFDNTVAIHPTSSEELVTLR
Summary of the method: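 Human glutathione reductase in 47 mM potassium phosphate, 1 mM EDTA, 200 mM KCl, pH 6.9, 100 μM NADPH. Enzyme preincubated 2 min with 10 μM compound in the assay mixture, then started with 1 mM GSSG at 25 °C. NADPH consumption followed as A340 decrease; percent inhibition versus uninhibited enzyme.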

[3] = biological target: T1, Thioredoxin reductase; test: Michaelis-Menten constant (Km') for DTNB (5,5'-dithiobis(2-nitrobenzoate) in the presence of the compound; format: protein assay; summary of the method: as §1
[4] = biological target: T1, Thioredoxin reductase; test: Inhibitory concentration at 50% inhibition; format: protein assay
Summary of the method: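 Tight-binding hTrxR inhibition. Human placental TrxR (~2 nM) in 100 mM potassium phosphate, 2 mM EDTA, pH 7.4, reduced with 200 μM NADPH, then preincubated with varying inhibitor for 5 min at 25 °C (footnote says 2 min). Activity started with 3 mM DTNB and read as A412 increase. IC50 taken from dose-response curves.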

[5] = biological target: T1, Thioredoxin reductase; test: Inhibitory concentration used to inhibit the enzyme competitively with the substrate; format: protein assay; summary of the method: as §1
[6] = test system: HNO 97 cell line; test: 50% Growth inhibition on HNO97 head and neck squamous carcinoma cell lines; format: functional, cell-based
Summary of the method: (§2)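 BrdU incorporation proliferation assay. 7×10^3 cells/well in RPMI 1640 with 10% FCS, 8 replicas. Compound added 24 h after seeding at 1, 5, 10 or 20 μM, either once or three times at 24 h intervals; 67 h total incubation. BrdU (100 μM final) added 48 h after first addition. Absorbance expressed relative to untreated controls (100%). IC50 ± SD from ≥2 independent experiments.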

[7] = test system: NCH82; test: 50% Growth inhibition on NCH82 glioma cell lines
[8] = test system: NCH89; test: 50% Growth inhibition on NCH89 glioma cell lines; format: functional, cell-based; summary of the method: as §2
[9] = test system: HNO199 cell line; test: 50% Growth inhibition on HNO199 head and neck squamous carcinoma cell lines; format: functional, cell-based; summary of the method: as §2
[10] = test system: NCH37; test: 50% Growth inhibition on NCH37 glioma cell lines
[11] = biological target: T1, Thioredoxin reductase; test: Percent TrxR activity after exposure to 1 uM for 30 mins; format: functional
Summary of the method: (§3)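 NCH37 glioblastoma cells in RPMI 1640 with 10% FCS at 37 °C, 5% CO2, given compound once or as doses at 0, 24 and 48 h. Sampled at 30, 90, 270 min or 67 h. Intact cells washed in PBS and sonicated; cleared lysate assayed. TrxR used 100 μM E. coli thioredoxin, with NADPH oxidase background subtracted. GR used the GSSG/NADPH A340 assay. mU/10^6 cells given as % of untreated controls, mean of three experiments.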

[12] = biological target: Glutathione reductase, mitochondrial (Homo sapiens) (UniProt P00390); test: Percent GR activity after exposure to 3x1 uM concentration at regular intervals of 0,24,48 hours for the period of 67 hours; summary of the method: as §3
[13] = biological target: T1, Thioredoxin reductase; test: Percent TrxR activity after exposure to 1 uM for 270 mins; format: functional; summary of the method: as §3
[14] = biological target: T1, Thioredoxin reductase; test: Percent TrxR activity after exposure to 1 uM for 67h; format: functional; summary of the method: as §3
[15] = biological target: T1, Thioredoxin reductase; test: Percent TrxR activity after exposure to 1 uM for 90 mins; format: functional; summary of the method: as §3
[16] = biological target: T1, Thioredoxin reductase; test: Percent TrxR activity after exposure to 5 uM for 30 mins; format: functional; summary of the method: as §3
[17] = biological target: Glutathione reductase, mitochondrial (Homo sapiens) (UniProt P00390); test: Percent GR activity after exposure to 3x5 uM concentration at regular intervals of 0,24,48 hours for the period of 67 hours; summary of the method: as §3
[18] = biological target: T1, Thioredoxin reductase; test: Percent TrxR activity after exposure to 3x1 uM concentration at regular intervals of 0,24,48 hours for the period of 67 hours; format: functional; summary of the method: as §3
[19] = biological target: T1, Thioredoxin reductase; test: Percent TrxR activity after exposure to 3x10 uM concentration at regular intervals of 0,24,48 hours for the period of 67 hours; format: functional; summary of the method: as §3
[20] = biological target: T1, Thioredoxin reductase; test: Percent TrxR activity after exposure to 3x5 uM concentration at regular intervals of 0,24,48 hours for the period of 67 hours; format: functional; summary of the method: as §3
[21] = biological target: Glutathione reductase, mitochondrial (Homo sapiens) (UniProt P00390); test: Percent GR activity after exposure to 10 uM for 67 hr; summary of the method: as §3
[22] = biological target: Glutathione reductase, mitochondrial (Homo sapiens) (UniProt P00390); test: Percent GR activity after exposure to 1 uM for 67 hr; summary of the method: as §3
[23] = biological target: Glutathione reductase, mitochondrial (Homo sapiens) (UniProt P00390); test: Percent GR activity after exposure to 1 uM for 90 min; summary of the method: as §3
[24] = biological target: T1, Thioredoxin reductase; test: Percent TrxR activity after exposure to 5 uM for 67 hr; format: functional; summary of the method: as §3
[25] = biological target: Glutathione reductase, mitochondrial (Homo sapiens) (UniProt P00390); test: Percent GR activity after exposure to 1 uM for 30 min; summary of the method: as §3
[26] = biological target: Glutathione reductase, mitochondrial (Homo sapiens) (UniProt P00390); test: Percent GR activity after exposure to 5 uM for 67 hr; summary of the method: as §3
[27] = biological target: T1, Thioredoxin reductase; test: Percent TrxR activity after exposure to 10 uM for 67 hrs; format: functional; summary of the method: as §3
[28] = biological target: Glutathione reductase, mitochondrial (Homo sapiens) (UniProt P00390); test: Percent GR activity after exposure to 1 uM for 270 min; summary of the method: as §3
[29] = biological target: Glutathione reductase, mitochondrial (Homo sapiens) (UniProt P00390); test: Percent GR activity after exposure to 3x10 uM concentration at regular intervals of 0,24,48 hours for the period of 67 hours; summary of the method: as §3

T1 sequence (Q86VQ6 whole entry, looked up, chain 1 of 3): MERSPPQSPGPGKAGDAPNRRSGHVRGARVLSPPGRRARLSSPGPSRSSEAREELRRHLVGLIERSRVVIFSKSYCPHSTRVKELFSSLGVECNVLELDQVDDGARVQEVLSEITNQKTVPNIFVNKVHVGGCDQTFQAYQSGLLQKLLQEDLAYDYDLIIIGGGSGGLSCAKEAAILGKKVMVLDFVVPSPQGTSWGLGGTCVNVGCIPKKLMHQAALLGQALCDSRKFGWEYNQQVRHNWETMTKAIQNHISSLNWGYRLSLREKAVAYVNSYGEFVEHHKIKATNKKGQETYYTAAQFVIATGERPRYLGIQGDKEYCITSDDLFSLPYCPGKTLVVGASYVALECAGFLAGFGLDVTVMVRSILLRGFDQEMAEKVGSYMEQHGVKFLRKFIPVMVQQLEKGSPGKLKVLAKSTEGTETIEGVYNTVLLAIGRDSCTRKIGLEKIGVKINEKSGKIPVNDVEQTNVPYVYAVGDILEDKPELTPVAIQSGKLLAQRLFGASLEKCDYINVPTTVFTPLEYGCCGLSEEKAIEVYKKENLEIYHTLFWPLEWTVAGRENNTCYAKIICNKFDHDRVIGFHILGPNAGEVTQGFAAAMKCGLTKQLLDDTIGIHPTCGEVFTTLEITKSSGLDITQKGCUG
T1 sequence (Q9NNW7 whole entry, looked up, chain 2 of 3): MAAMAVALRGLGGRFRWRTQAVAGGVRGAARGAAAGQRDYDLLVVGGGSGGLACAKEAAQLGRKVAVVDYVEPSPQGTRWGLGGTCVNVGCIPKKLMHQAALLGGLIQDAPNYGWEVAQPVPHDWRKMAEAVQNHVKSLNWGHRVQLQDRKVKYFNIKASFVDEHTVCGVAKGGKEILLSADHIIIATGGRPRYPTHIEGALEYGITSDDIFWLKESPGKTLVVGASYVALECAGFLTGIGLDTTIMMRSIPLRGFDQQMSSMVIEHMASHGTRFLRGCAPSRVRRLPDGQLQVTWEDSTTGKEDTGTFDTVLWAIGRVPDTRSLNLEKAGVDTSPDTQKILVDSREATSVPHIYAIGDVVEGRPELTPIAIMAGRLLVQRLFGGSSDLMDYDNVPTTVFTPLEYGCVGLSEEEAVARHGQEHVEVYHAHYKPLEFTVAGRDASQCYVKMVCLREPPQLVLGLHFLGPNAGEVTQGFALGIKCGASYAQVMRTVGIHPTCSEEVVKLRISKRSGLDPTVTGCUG
T1 sequence (Q16881 whole entry, looked up, chain 3 of 3): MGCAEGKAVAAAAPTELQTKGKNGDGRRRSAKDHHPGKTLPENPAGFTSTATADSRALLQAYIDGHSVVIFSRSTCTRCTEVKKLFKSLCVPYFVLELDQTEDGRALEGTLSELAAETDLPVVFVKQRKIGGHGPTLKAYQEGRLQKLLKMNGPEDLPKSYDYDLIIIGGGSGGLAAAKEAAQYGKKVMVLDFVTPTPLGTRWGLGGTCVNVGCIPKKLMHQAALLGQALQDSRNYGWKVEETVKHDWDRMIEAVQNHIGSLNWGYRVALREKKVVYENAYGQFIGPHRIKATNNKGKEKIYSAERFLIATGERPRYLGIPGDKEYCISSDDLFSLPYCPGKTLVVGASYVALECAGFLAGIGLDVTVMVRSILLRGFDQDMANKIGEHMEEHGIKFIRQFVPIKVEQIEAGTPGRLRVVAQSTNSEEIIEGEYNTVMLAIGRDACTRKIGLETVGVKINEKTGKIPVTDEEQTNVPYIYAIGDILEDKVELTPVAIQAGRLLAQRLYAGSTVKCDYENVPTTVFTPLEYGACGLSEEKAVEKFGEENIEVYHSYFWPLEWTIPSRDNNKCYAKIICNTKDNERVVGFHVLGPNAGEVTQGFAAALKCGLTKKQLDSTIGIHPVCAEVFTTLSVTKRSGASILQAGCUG

Substance | [I] for Km' [1] [µM] | inhibition [2] [%] | Km' [3] [µM] | IC50 [4] [µM] | Ki [5] [µM] | further results
2-Mercaptopyridine (4'-chloro-2,2':6',2''-terpyridine)platinum (II) Nitrate [listing 1 of 2 here] | 0.01 | 47 | 247 | – | – | –
4-Mercaptoethanol-(2,2':6',2''-terpyridine)platinum (II) Nitrate [listing 1 of 2 here] | – | – | – | 0.035 | 0.348 | –
2-Mercaptopyrimidine (4'-chloro-2,2':6',2''-terpyridine)platinum (II) Nitrate [listing 1 of 2 here] | 0.1 | 66 | 715 | – | – | –
4-Mercaptoethanol-(2,2':6',4'-chloro,2''-terpyridine)platinum (II) Nitrate [listing 1 of 2 here] | 1 | 55 | 4740 | – | – | –
4-Mercaptopyridine (4'-chloro-2,2':6',2''-terpyridine)platinum (II) Nitrate [listing 1 of 2 here] | – | – | – | 0.004 | 0.005 | IC50 [6]: 5.5 µM; IC50 [7]: 7.4 µM; IC50 [8]: 2.5 µM; IC50 [9]: 9.2 µM; IC50 [10]: 10.5 µM
2-Mercaptopyrimidine (4'-chloro-2,2':6',2''-terpyridine)platinum (II) Nitrate [listing 2 of 2 here] | – | – | – | 0.007 | 0.017 | –
2-Mercaptopyridine (4'-chloro-2,2':6',2''-terpyridine)platinum (II) Nitrate [listing 2 of 2 here] | – | – | – | 0.006 | 0.007 | –
4-Mercaptopyridine (4'-chloro-2,2':6',2''-terpyridine)platinum (II) Nitrate [listing 2 of 2 here] | 0.05 | 90 | 1060 | – | – | Activity [11]: 50%; Activity [12]: 180%; Activity [13]: 90%; Activity [14]: 160%; Activity [15]: 50%; Activity [16]: 30%; Activity [17]: 220%; Activity [18]: 110%; Activity [19]: 5%; Activity [20]: 60%; Activity [21]: 260%; Activity [22]: 220%; Activity [23]: 90%; Activity [24]: 130%; Activity [25]: 90%; Activity [26]: 200%; Activity [27]: 80%; Activity [28]: 110%; Activity [29]: 180%
2-Mercaptoimidazole Bis[(4'-chloro-2,2':6',2''-terpyridine)platinum (II)] Trinitrate [listing 1 of 2 here] | – | – | – | 0.003 | 0.011 | –
4-Mercaptoethanol-(2,2':6',4'-chloro,2''-terpyridine)platinum (II) Nitrate [listing 2 of 2 here] | – | – | – | 0.03 | 0.022 | –
2-Mercaptoimidazole Bis[(4'-chloro-2,2':6',2''-terpyridine)platinum (II)] Trinitrate [listing 2 of 2 here] | 0.1 | 20 | 1010 | – | – | –
4-Mercaptoethanol-(2,2':6',2''-terpyridine)platinum (II) Nitrate [listing 2 of 2 here] | 1 | 7 | 399 | – | – | –
